Assay results: ChEMBL document CHEMBL1124666, “Novel linked antiviral and antitumor agents related to netropsin and distamycin: synthesis and biological evaluation” (1989)
≈ marks a conversion by molar mass, not a printed value.

Tests used:
L1210 = assay: Inhibitory effect on the proliferation of murine leukemia (L1210 ) cells; assay type: functional; conditions: Mus musculus, read-out: ID50 (the source's name)
Vaccinia virus [1] = assay: Minimum inhibitory concentration against vaccinia virus in Vero cell cultures of experiment 1; assay type: functional; conditions: Orthopoxvirus vaccinia
Human alphaherpesvirus 2 = assay: Minimum inhibitory concentration against Herpes simplex virus 2(G); assay type: functional
Vaccinia virus [2] = assay: Minimum inhibitory concentration against vaccinia virus embryonic skin muscle cell cultures; assay type: functional; conditions: Orthopoxvirus vaccinia
Vaccinia virus [3] = assay: Minimum inhibitory concentration against Vaccinia virus; assay type: functional; conditions: Orthopoxvirus vaccinia
Calf thymus DNA = assay: Relative binding constant to calf thymus DNA; assay type: nucleic-acid assay; conditions: Bos taurus
Outline: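 Ethidium displacement: Tris-EDTA buffer pH 8 with 1.3 μM ethidium bromide and calf thymus DNA (1.35 μM final); drug aliquots added, fluorescence read after a few minutes' equilibration (excitation 525 nm, emission 600 nm). Drug level giving 50% fluorescence decrease converted to relative binding constant taking ethidium binding constant as 10^7 M-1.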

P388 = assay: Inhibitory effect on the proliferation of murine leukemia (P388) cells; assay type: functional; conditions: Mus musculus, read-out: ID50 (the source's name)
Raji = assay: Inhibitory effect on the proliferation of human B lymphoblast (Raji ) cells; assay type: functional; conditions: read-out: ID50 (the source's name)
[4] = Inhibition of Moloney Murine Leukemia Associated Reverse Transcriptase; assay type: functional, Mus musculus
Vaccinia virus [5] = assay: Minimum cytotoxic concentration against vaccinia virus in HeLa cell cultures; assay type: functional; conditions: Orthopoxvirus vaccinia
[6] = Inhibitory effect on the proliferation of human T-lymphoblast (Molt/4F ) cells; assay type: functional; conditions: read-out: ID50 (the source's name)
Vaccinia virus [7] = assay: (§1) Minimum inhibitory concentration against vaccinia virus in primary rabbit kidney cell cultures of experiment 2; assay type: functional, Orthopoxvirus vaccinia; conditions: Orthopoxvirus vaccinia; read-out: MIC
[8] = test system: Vesicular stomatitis virus; assay: Minimum inhibitory concentration against Vesicular stomatitis virus; assay type: functional
[9] = Minimum cytotoxic concentration in primary rabbit kidney (PRK) cell cultures; assay type: functional, Oryctolagus cuniculus
Vaccinia virus [10] = assay: as §1; assay type: functional; conditions: Orthopoxvirus vaccinia
Human alphaherpesvirus 1 = assay: Minimum inhibitory concentration against Herpes simplex virus 1(KOS); assay type: functional
Vaccinia virus [11] = assay: Minimum inhibitory concentration against vaccinia virus in primary rabbit kidney cell cultures of experiment 1; assay type: functional; conditions: Orthopoxvirus vaccinia
Vaccinia virus [12] = assay: Minimum cytotoxic concentration against vaccinia virus in Vero cell cultures; assay type: functional; conditions: Orthopoxvirus vaccinia
FM3A = assay: Inhibitory effect on the proliferation of murine mammary carcinoma (FM3A ) cells; assay type: functional; conditions: Mus musculus, read-out: ID50 (the source's name)
Vaccinia virus [13] = assay: Minimum cytotoxic concentration against vaccinia virus embryonic skin muscle cell cultures; assay type: functional; conditions: Orthopoxvirus vaccinia
Vaccinia virus [14] = assay: Minimum cytotoxic concentration against vaccinia virus in primary rabbit kidney cell cultures; assay type: functional; conditions: Orthopoxvirus vaccinia
Vaccinia virus [15] = assay: Minimum inhibitory concentration against vaccinia virus in Vero cell cultures of experiment 2; assay type: functional; conditions: Orthopoxvirus vaccinia
Vaccinia virus [16] = assay: Minimum inhibitory concentration against vaccinia virus in HeLa cell cultures; assay type: functional; conditions: Orthopoxvirus vaccinia

SMILES	IC50 (L1210) [µg/mL]	MIC (Vaccinia virus [1]) [µg/mL]	MIC (Human alphaherpesvirus 2) [µg/mL]	MIC (Vaccinia virus [2]) [µg/mL]	MIC (Vaccinia virus [3]) [µg/mL]	Binding constant (Calf thymus DNA) [M⁻¹]	IC50 (P388) [µg/mL]	IC50 (Raji) [µg/mL]	ID50 [4] [µg/mL]	MCC (Vaccinia virus [5]) [µg/mL]	MIC (Vaccinia virus [7]) [µg/mL]	MIC [8] [µg/mL]	MCC [9] [µg/mL]	MIC (Vaccinia virus [10]) [µg/mL]	MIC (Human alphaherpesvirus 1) [µg/mL]	MIC (Vaccinia virus [11]) [µg/mL]	MCC (Vaccinia virus [12]) [µg/mL]	MCC (Vaccinia virus [13]) [µg/mL]	MCC (Vaccinia virus [14]) [µg/mL]	MIC (Vaccinia virus [15]) [µg/mL]	other results
Cl.Cl.Cn1cc(NC(=O)c2cc(NC(=O)CCCCCCCC(=O)Nc3cc(C(=O)Nc4cc(C(=O)NCCC(=N)N)n(C)c4)n(C)c3)cn2C)cc1C(=O)NCCC(=N)N	10.8	40	> 40	0.7	0.2	9e+06	0.75	4.36	34.2	> 200	20	> 100	>100	7	> 40	7	> 200	> 100	> 100	70	IC50 [6]: 3.3 µg/mL; IC50 (FM3A): 32 µg/mL
Cl.Cl.Cn1cc(NC(=O)c2cc(NC(=O)c3cc(NC(=O)CCC(=O)Nc4cc(C(=O)Nc5cc(C(=O)Nc6cc(C(=O)NCCC(=N)N)n(C)c6)n(C)c5)n(C)c4)cn3C)cn2C)cc1C(=O)NCCC(=N)N	> 100	> 4		> 4			> 20	41.4	>400	> 20	> 10			> 4		> 4	> 4	> 4	> 4	> 4	IC50 [6]: 2.85 µg/mL; IC50 (FM3A): 4.29 µg/mL
Nc1nccc2c1ncn2[C@@H]1C[C@H](CO)[C@@H](O)[C@H]1O [3-DEAZAARISTEROMYCIN A]		0.2 (≈ 0.757 µM)	300 (≈ 1140 µM)	2 (≈ 7.57 µM)	2 (≈ 7.57 µM)					> 400	0.7 (≈ 2.65 µM)	0.7 (≈ 2.65 µM)	>400	2 (≈ 7.57 µM)	> 400	2 (≈ 7.57 µM)	> 200	> 400	> 400	0.2 (≈ 0.757 µM)	
Cl.Cl.Cn1cc(NC(=O)c2cc(NC(=O)CCCC(=O)Nc3cc(C(=O)Nc4cc(C(=O)NCCC(=N)N)n(C)c4)n(C)c3)cn2C)cc1C(=O)NCCC(=N)N	> 100	70	200	7	7	1.8e+07	6.4	> 100	39.9	> 400	40	> 200	>200	20	> 200	20	> 400	400	> 200	150	IC50 [6]: > 100 µg/mL; IC50 (FM3A): > 100 µg/mL
Cl.Cl.Cn1cc(NC(=O)c2cc(NC(=O)CC(=O)Nc3cc(C(=O)Nc4cc(C(=O)NCCC(=N)N)n(C)c4)n(C)c3)cn2C)cc1C(=O)NCCC(=N)N	28.5	2	> 4	0.2	0.2	3.6e+07	0.91	3.39	39	> 40	2	> 10	>10	2	> 4	2	> 40	> 40	40	2	IC50 [6]: 2.85 µg/mL; IC50 (FM3A): 5.87 µg/mL
Cn1cc(NC(=O)c2cc(NC(=O)CNC(=N)N)cn2C)cc1C(=O)NCCC(=N)N						1.9e+07															
Cl.Cl.Cn1cc(NC(=O)c2cc(NC(=O)CCCCCCC(=O)Nc3cc(C(=O)Nc4cc(C(=O)NCCC(=N)N)n(C)c4)n(C)c3)cn2C)cc1C(=O)NCCC(=N)N	3.34	7	> 10	0.07	0.2	2.5e+07	0.7	2.14	21.3	> 200	2	> 10	>10	2	> 10	0.7	> 40	> 200	> 40	7	IC50 [6]: 1.74 µg/mL; IC50 (FM3A): 3.15 µg/mL
O=C(O)C1=CC(=C(c2ccc(O)c(C(=O)O)c2)c2ccc(O)c(C(=O)O)c2)C=CC1=O [AURINTRICARBOXYLIC ACID]									1.42 (≈ 3.36 µM)												
Cl.Cl.Cn1cc(NC(=O)c2cc(NC(=O)CCCCCCCCC(=O)Nc3cc(C(=O)Nc4cc(C(=O)NCCC(=N)N)n(C)c4)n(C)c3)cn2C)cc1C(=O)NCCC(=N)N	4.21	20	> 10	0.2	0.7	1.7e+07	0.98	3.24	20.9	100	20	> 10	>40	2	> 10	2	> 40	> 100	> 40	> 40	IC50 [6]: 2.97 µg/mL; IC50 (FM3A): 22.1 µg/mL
Cn1cc(NC(=O)c2cc(NC(=O)c3cc(NC=O)cn3C)cn2C)cc1C(=O)NCCC(=N)N [STALLIMYCIN]	27 (≈ 56.1 µM)					8e+06	> 20	24 (≈ 49.8 µM)													IC50 (FM3A): 31 µg/mL (≈ 64.4 µM)
Nc1ncnc2c1ccn2[C@@H]1O[C@H](CO)[C@@H](O)[C@H]1O [TUBERCIDIN]		0.02 (≈ 0.0751 µM)	> 0.4	0.07 (≈ 0.263 µM)	> 0.1					> 1	0.2 (≈ 0.751 µM)	0.2 (≈ 0.751 µM)	>1	0.2 (≈ 0.751 µM)	> 0.4	> 0.1	> 0.4	> 0.1	> 0.4	0.02 (≈ 0.0751 µM)	
Cl.Cl.Cn1cc(NC(=O)c2cc(NC(=O)CCCCCCCCCCC(=O)Nc3cc(C(=O)Nc4cc(C(=O)NCCC(=N)N)n(C)c4)n(C)c3)cn2C)cc1C(=O)NCCC(=N)N		> 40	7	0.2	2	2.2e+07	4.8		9.1	> 40		> 10	>40		> 10	2	> 100	> 40	> 40		MIC (Vaccinia virus [16]): 2 µg/mL
Cl.Cl.Cn1cc(NC(=O)c2cc(NC(=O)CCCCCC(=O)Nc3cc(C(=O)Nc4cc(C(=O)NCCC(=N)N)n(C)c4)n(C)c3)cn2C)cc1C(=O)NCCC(=N)N	> 100	20	70	0.7	2	1.2e+07	4.4	11.1	72.5	> 200	20	> 200	400	7	150	7	> 200	200	> 200	20	IC50 [6]: 5.74 µg/mL; IC50 (FM3A): > 100 µg/mL
Cl.Cl.Cn1cc(NC(=O)c2cc(NC(=O)CCCCC(=O)Nc3cc(C(=O)Nc4cc(C(=O)NCCC(=N)N)n(C)c4)n(C)c3)cn2C)cc1C(=O)NCCC(=N)N	24.3	1	> 10	7	0.7	1e+07	1.05	13.3	57.2	> 400	0.7	> 10	>40	2	> 10	100	> 400	100	> 40	2	IC50 [6]: 5.62 µg/mL; IC50 (FM3A): 57.8 µg/mL
NC(=O)c1ncn([C@@H]2O[C@H](CO)[C@@H](O)[C@H]2O)n1 [RIBAVIRIN]		7 (≈ 28.7 µM)	300 (≈ 1230 µM)	70 (≈ 287 µM)	20 (≈ 81.9 µM)					> 400	20 (≈ 81.9 µM)	> 400	>400	7 (≈ 28.7 µM)	> 400	20 (≈ 81.9 µM)	> 400	> 400	> 400	20 (≈ 81.9 µM)	
Cn1cc(NC(=O)c2cc(NC(=O)CCC(=O)Nc3cc(C(=O)Nc4cc(C(=O)NCCC(=N)N)n(C)c4)n(C)c3)cn2C)cc1C(=O)NCCC(=N)N						7.2e+07															
